Rows were chosen to be rich in hits. Some 2.3% of all compounds tested hit in one or more screens of this group.
OXTR potentiator = potentiates the human oxytocin receptor response. activation, % at 3 µM. AID 2445. P30559. actives 0.061% (n = 320,000). CHO-OTR cells, Fluo-8 calcium fluorescence, potentiator mode; 0% = oxytocin EC15, 100% = EC100;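 active means activation above that plate's cutoff, the mean activation of tested compounds plus 3 SD, cut at about 6.6% in these data, passing the limit was not always enough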;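 further: 100% uses oxytocin at 75 nM as the full agonist control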
Target sequence (P30559 whole entry, looked up): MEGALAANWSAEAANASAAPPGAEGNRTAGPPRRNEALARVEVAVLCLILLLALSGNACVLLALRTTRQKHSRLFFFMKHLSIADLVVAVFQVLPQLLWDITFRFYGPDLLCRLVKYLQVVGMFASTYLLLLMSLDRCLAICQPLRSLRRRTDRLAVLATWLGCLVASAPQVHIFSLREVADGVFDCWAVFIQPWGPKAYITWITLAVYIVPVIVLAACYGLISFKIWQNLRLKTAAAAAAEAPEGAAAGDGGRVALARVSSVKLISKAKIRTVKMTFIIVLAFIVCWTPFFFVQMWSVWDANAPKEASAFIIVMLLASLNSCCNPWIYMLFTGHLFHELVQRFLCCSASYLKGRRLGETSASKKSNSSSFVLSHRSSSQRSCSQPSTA
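Replication – single well per compound, singlicate · Assay system – CHO cell line stably expressing human OTR · Timing – 6 min pre-incubation, 100 s read · Measure – normalized max/min fluorescence ratio, % activation · Doses – 3.0 µM, one dose · Detection – Fluo-8 calcium dye fluorescence · Probe or stimulus – oxytocin near EC15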
OXTR agonist = agonists of human oxytocin receptor; P30559; CHO-OTR cells, Fluo-8 calcium fluorescence; normalized: DMSO 0%, oxytocin 100%; activation, % at 3 µM; actives 0.32% (n = 320,000); AID 2435;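 active means activation above the mean of all tested compounds plus 3 SD, cutoff set per screening run, cut at about 20% in these data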;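 further: peak over basal fluorescence ratio from a 100 s FLIPR kinetic read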
TAAR1 antag = antagonists of human TAAR1; Q96RJ0; CHO RD-HGA16 TAAR1, Fluo-8 calcium fluorescence, antagonist; inhibition, % at 3 µM; actives 1.5% (n = 360,000);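 active means inhibition above a per-plate cutoff, the mean inhibition of test compounds on that plate plus 3 SD, cut at about 49% in these data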;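 further: 0% = DMSO plus EC80 beta-PEA response and 100% = DMSO alone without agonist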
Target sequence (Q96RJ0 whole entry, looked up): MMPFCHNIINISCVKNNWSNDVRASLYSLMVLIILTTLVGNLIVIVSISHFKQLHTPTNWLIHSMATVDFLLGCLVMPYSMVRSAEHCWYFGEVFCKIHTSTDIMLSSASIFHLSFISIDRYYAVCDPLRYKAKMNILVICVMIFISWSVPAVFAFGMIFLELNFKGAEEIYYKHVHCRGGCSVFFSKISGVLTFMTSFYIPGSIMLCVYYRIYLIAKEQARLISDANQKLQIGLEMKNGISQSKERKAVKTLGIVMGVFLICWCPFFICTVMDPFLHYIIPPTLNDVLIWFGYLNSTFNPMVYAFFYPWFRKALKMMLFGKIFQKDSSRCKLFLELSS
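Test system: hTAAR1-expressing CHO RD-HGA16 cells, Gα16-coupled; Probe or stimulus: EC80 β-phenethylamine stimulus; Compound dosing: single nominal final test compound concentration of 3 µM; Timing: 140 s kinetic read after compound, 140 s after agonist; Signal: Fluo-8 calcium-sensitive fluorescence; Measure: % inhibition of agonist calcium response; Controls: DMSO and EC80 PEA controls.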
TAAR1 ag = human TAAR1 agonism | actives 0.99% (n = 360,000) | AID 624467 | Q96RJ0 | activation, % at 3 µM | CHO RD-HGA16 TAAR1, Fluo-8 calcium fluorescence; vehicle wells 0%, saturating PEA agonist 100%;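 active means activation above the mean activation of all test compounds in the run plus 3 SD, cut at about 38% in these data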
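Repeats: no replicates (n 1) | Material: CHO-derived RD-HGA16 cells with stable Gα16 and human TAAR1 | Technique: Kinetic Fluo-8 calcium fluorescence | Schedule: 17-24 h seeding, 75 min 37 °C dye, 30 min RT | Evaluation: % activation from peak over basal fluorescence ratio, DMSO-to-PEA scaled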
V1aR counter = V1a receptor agonism, counter-screen for OXTR agonists; CHO-V1R cells, Fluo-8 calcium fluorescence, agonist mode; 0% DMSO, 100% 3 nM vasopressin; activation, % at 3 µM; actives 0.25% (n = 320,000); AID 2797;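 active means activation above the mean activation of all tested compounds plus 3 SD, per screening run, cut at about 20% in these data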;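 further: signal is peak over basal fluorescence ratio across a 100 second FLIPR read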
TAAR1 nonsel count = counter-screen for TAAR1 antagonists: nonselective antagonists. actives 77% (n = 2,400). inhibition, % at 3 µM. counterscreen cell line, calcium fluorescence, antagonist mode. AID 651780. shares compounds with TAAR1 antag; in the data active means inhibition above about 22%;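 further: CHO-Ga16 host cells stimulated with ATP at an EC80 level; 0% = agonist EC80 plus vehicle and 100% = vehicle without agonist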
TAAR1 ant conf = confirmation of human TAAR1 antagonists | shares compounds with TAAR1 antag | TAAR1-expressing cells, fluorescence antagonist read-out | inhibition, % at 3 µM | actives 40% (n = 2,400) | AID 651785; in the data active means inhibition above about 49%;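 further: CHO-Ga16 host cells challenged with agonist PEA near its EC80; 0% = agonist at EC80 plus vehicle and 100% = vehicle with no agonist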
Ga16 nonsel ag = nonselective Ga16 agonism, counter-screen. activation, % at 3 µM. AID 651953. shares compounds with TAAR1 antag. Ga16-expressing cells, calcium fluorescence, agonist counterscreen. actives 18% (n = 2,400); in the data active means activation above about 12%;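 further: 0% = vehicle wells and 100% = saturating stimulus response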
TAAR1 ag count = counter-screen for human TAAR1 antagonists: TAAR1 agonists; shares compounds with TAAR1 antag; hTAAR1 cell line, fluorescence activation, agonist mode; activation, % at 3 µM; actives 2% (n = 2,400); in the data active means activation above about 37%;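 further: CHO cells stably expressing TAAR1 with calcium dye readout; 0% = DMSO vehicle and 100% = full agonist response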
Active calls of the source: *.

O=C(CSc1nnc(CN2CCCC2)n1-c1ccccc1)c1ccc2c(c1)OCO2 was read as OXTR potentiator -6.4, OXTR agonist -0.8, TAAR1 antag 10.3, TAAR1 ag 0.8 and V1aR counter -0.4.
Screening O=S(=O)(c1ccc(F)cc1)N1CCCc2nc(-c3ccc(F)cc3)ccc21 returned TAAR1 antag 0.1 and TAAR1 ag -0.1.
`CC(C)COc1cccc(-c2cc(C(=O)N/N=C/c3ccncc3)c3ccccc3n2)c1` gave TAAR1 antag 60.8*, TAAR1 ag 3.4, TAAR1 nonsel count 7.9, TAAR1 ant conf 27.1, Ga16 nonsel ag 5.6 and TAAR1 ag count 18.1.
Screening COc1cc(/C=N/NC(=O)c2cc(-c3ccccc3OC(C)C)nc3ccccc23)ccc1O returned OXTR potentiator -7.8, OXTR agonist 1.5, TAAR1 antag 57.3*, TAAR1 ag 7.7, V1aR counter 1.1, TAAR1 nonsel count 13.4, TAAR1 ant conf 42.2, Ga16 nonsel ag 9.4 and TAAR1 ag count 12.8.
For CCN(CC)S(=O)(=O)c1cc(NC(=O)c2ccccc2OCc2c(C)noc2C)ccc1C the results were TAAR1 antag 63.6*, TAAR1 ag 2.9, TAAR1 nonsel count 24.3*, TAAR1 ant conf 44.0, Ga16 nonsel ag 2.6 and TAAR1 ag count -1.8.
For Cc1ccc(-c2cc(C(=O)N3CCN(c4ccc(O)cc4)CC3)c3ccccc3n2)cc1 the results were OXTR potentiator -5.3, OXTR agonist 1.0, TAAR1 antag 64.7*, TAAR1 ag 14.2, V1aR counter 2.4, TAAR1 nonsel count 34.8*, TAAR1 ant conf 43.3, Ga16 nonsel ag 9.9 and TAAR1 ag count 8.3.
Screening Cn1cc(C(=O)NCCN2CCN(c3cccc(Cl)c3)CC2)c2c3ccccc3n(C)c2c1=O returned OXTR potentiator -8.9, OXTR agonist 1.0, TAAR1 antag 56.3*, TAAR1 ag 24.6, V1aR counter 0.9, TAAR1 nonsel count 28.9*, TAAR1 ant conf 43.1, Ga16 nonsel ag 6.2 and TAAR1 ag count 6.3.
For Cc1nn(Cc2c(F)c(F)c(F)c(F)c2F)c(C)c1NC(=O)c1ccc(COc2ccccc2Cl)cc1 the results were TAAR1 nonsel count 13.8 and Ga16 nonsel ag 4.8.
`COc1ccc(C2C(C(=O)N3CCCCC3)CC(=O)N2c2ccc(OC)cc2)cc1` (stereo not given) gave OXTR potentiator -5.2, OXTR agonist -0.3, TAAR1 antag -0.2, TAAR1 ag 1.4 and V1aR counter -0.7.
Screening COc1ccccc1CNc1nc(NCc2ccccc2OC)c2sccc2n1 returned TAAR1 antag 19.4 and TAAR1 ag 5.4.
For Cc1cc(C)c(OCCCNCc2ccccc2)c(Br)c1 the results were OXTR potentiator -8.0, OXTR agonist 11.9, TAAR1 antag 2.0, TAAR1 ag 16.4 and V1aR counter 7.8.
Screening O=C(CSc1n[nH]c(=O)[nH]c1=O)Nc1ccc(SC(F)F)cc1 returned OXTR potentiator 6.3, OXTR agonist 3.8, TAAR1 antag -16.5, TAAR1 ag 2.5 and V1aR counter 1.6.
`O=C(/C=C/c1ccccc1)Nc1ccc(N2CCCCC2)cc1` gave OXTR potentiator -10.7, OXTR agonist 18.1, TAAR1 antag 69.1*, TAAR1 ag 23.3, V1aR counter 8.8, TAAR1 nonsel count 30.4*, TAAR1 ant conf 65.3*, Ga16 nonsel ag 27.6* and TAAR1 ag count 60.6*.
For O=C(CCCC(=O)NN=Cc1ccccc1Cl)NN=Cc1ccccc1Cl the results were TAAR1 antag 50.9*, TAAR1 ag 0.9, TAAR1 nonsel count 20.0, TAAR1 ant conf 26.7, Ga16 nonsel ag 0.9 and TAAR1 ag count 1.2.
Screening O=C(Nc1ccccc1OC(=O)c1ccc(Cl)cc1)c1ccc(Cl)cc1 returned OXTR potentiator -5.8, OXTR agonist -1.8, TAAR1 antag 53.9*, TAAR1 ag 0.1, V1aR counter -0.3, TAAR1 nonsel count -2.4, TAAR1 ant conf 53.2*, Ga16 nonsel ag 1.4 and TAAR1 ag count 8.9.
Cc1ccccc1C(=O)Nc1ccc2c(c1)CCCN2C(=O)c1cccs1 was read as OXTR potentiator -9.7, OXTR agonist 2.0, TAAR1 antag 30.1, TAAR1 ag 2.7 and V1aR counter 4.9.
`COC(=O)c1cccc(NC(=O)Nc2ccc(Cl)c(Cl)c2)c1` gave OXTR potentiator -13.0, OXTR agonist 16.6, TAAR1 antag 31.2, TAAR1 ag 21.0 and V1aR counter 11.2.
CSc1ccc(CCNC(=O)CN2C(=O)c3cccnc3Oc3ccc(C)cc32)cc1 was read as OXTR potentiator -10.3, OXTR agonist 2.3, TAAR1 antag 74.3*, TAAR1 ag 7.9, V1aR counter 3.8, TAAR1 nonsel count 24.9*, TAAR1 ant conf 53.2*, Ga16 nonsel ag 6.9 and TAAR1 ag count 9.4.
Screening O=C(Nc1cccc2c1CCCC2)C1CCCN(S(=O)(=O)c2cccc3nonc23)C1 (stereo not given) returned OXTR potentiator -6.0, OXTR agonist -1.3, TAAR1 antag -10.6, TAAR1 ag 10.3 and V1aR counter -1.3.
`CCOC(=O)c1cc(-c2ccccc2)nn1CC1CC(c2ccc(Cl)cc2)=NO1` (stereo not given) gave OXTR potentiator -16.0, OXTR agonist -0.4, TAAR1 antag 79.6*, TAAR1 ag 12.9, V1aR counter -0.9, TAAR1 nonsel count 24.5*, TAAR1 ant conf 46.7, Ga16 nonsel ag 5.8 and TAAR1 ag count 3.1.
`O=C(Cn1cnc2cc([N+](=O)[O-])ccc2c1=O)NCc1ccc(Cl)cc1` gave OXTR potentiator -13.2, OXTR agonist 7.7, TAAR1 antag 8.5, TAAR1 ag 14.4 and V1aR counter 5.8.

From PubChem
